Measured values: ChEMBL document CHEMBL1125098, “Lipophilic 1,3-xylyl-21-crown-6 macrocyclic polyether 2-carboxylic acids as biological mimics of the ionophore antibiotics” (1990)
≈ marks a conversion by molar mass, not a printed value.

Tests used:
[1] = Antibacterial activity Streptococcus zooepidemicus 02H001; type: functional, Streptococcus equi subsp. zooepidemicus; conditions: Streptococcus equi
In short: (§1)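 Agar dilution MIC on BHI agar: overnight BHI broth cultures (37 °C) diluted 100-fold, ~10000–20000 cells spotted by multiple inoculator; twelve 2-fold dilutions starting at 200 μg/mL; plates read after 18 h at 37 °C, single colonies disregarded. Compounds tested as macrocyclic carboxylate salts.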

Bos taurus [2] = species on record: Bos taurus; experiment: In vitro rumen propionic acid test procedure, 50 ug/mL; type: functional
In short: (§2)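 Filtered rumen fluid (10 mL) with 400 mg substrate (68% corn starch, 17% cellulose, 15% extracted soybean meal) and pH 6.8 buffer, compound at 50 or 20 μg/mL; N2-gassed, shaken at 39 °C ~6 h, triplicate. Stopped with metaphosphoric acid, then GLC peak heights of acetic/propionic/butyric acids; response expressed relative to monensin at 10 μg/mL versus untreated controls.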

Bos taurus [3] = species on record: Bos taurus; experiment: In vitro rumen propionic acid test procedure, 20 ug/mL; type: functional; in short: as §2
Clostridium perfringens = experiment: Antibacterial activity was determined against Clostridium perfringens 10A002; type: functional
In short: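 Agar dilution MIC on BHI agar, twelve 2-fold dilutions of drug starting at 200 μg/mL. Overnight BHI broth cultures (37 °C) diluted 100-fold; about 10000–20000 cells spotted per point by multiple inoculator. Plates read after 18 h at 37 °C, single colonies disregarded. Incubated anaerobically under 80% N₂, 10% CO₂, 10% H₂ in an anaerobic chamber.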

[4] = Antibacterial activity against Streptococcus equi 02I001; type: functional; in short: as §1
Staphylococcus aureus = experiment: Antibacterial activity against Staphylococcus aureus 01A005; type: functional; in short: as §1

SMILES	MIC [1] [µg/mL]	Stimulation (Bos taurus [2]) [%]	Stimulation (Bos taurus [3]) [%]	MIC (Clostridium perfringens) [µg/mL]	MIC [4] [µg/mL]	MIC (Staphylococcus aureus) [µg/mL]
COCc1cc(C(C)(C)CC(C)(C)C)cc2c1OCCOCCOCc1cc(C(C)(C)C)cc(c1C(=O)O)COCCOCCO2	25 (≈ 38.8 µM)	0.64	0.2	25 (≈ 38.8 µM)	12.5 (≈ 19.4 µM)	12.5 (≈ 19.4 µM)
CC(C)(C)c1cc2c(C(=O)O)c(c1)COC(COc1ccccc1)COc1ccccc1OCCOCCOCCOC2 (configuration not stated)	50 (≈ 84.1 µM)		0	25 (≈ 42 µM)	25 (≈ 42 µM)	25 (≈ 42 µM)
O=C(O)c1c2cccc1COCCOCCOc1ccccc1OCCOCCOC2	> 200	0.2		> 200	> 200	> 200
CC(C)(C)CC(C)(C)c1ccc2c(c1)OCCOCCOCc1cc(C(C)(C)C)cc(c1C(=O)O)COCCOCCO2	6.25 (≈ 10.4 µM)	0.97	0.64	6.25 (≈ 10.4 µM)	6.25 (≈ 10.4 µM)	12.5 (≈ 20.8 µM)
COc1cc2c(C(=O)O)c(c1)COCCOCCOc1c(C)cc(C(C)(C)CC(C)(C)C)cc1OCCOCCOC2	25 (≈ 42.5 µM)	0.42	0.04		25 (≈ 42.5 µM)	50 (≈ 84.9 µM)
Cc1cc(C(C)(C)CC(C)(C)C)cc2c1OCCOCCOCc1cc(C(C)(C)C)cc(c1C(=O)O)COCCOCCO2	6.25 (≈ 10.2 µM)	1.02	0.5	3.12 (≈ 5.07 µM)	3.12 (≈ 5.07 µM)	6.25 (≈ 10.2 µM)
CC(C)(C)CC(C)(C)c1ccc2c(c1)OCCOCCOCCOCc1cc(C(C)(C)C)cc(c1C(=O)O)COCCOCCOCCO2	25 (≈ 36.3 µM)	0.52	0.4	25 (≈ 36.3 µM)	12.5 (≈ 18.1 µM)	50 (≈ 72.6 µM)
CC(C)c1cc(C(C)(C)CC(C)(C)C)cc2c1OCCOCCOCc1cc(C(C)(C)C)cc(c1C(=O)O)COCCOCCO2	0.78 (≈ 1.21 µM)	0.7	0.43	< 0.39	0.78 (≈ 1.21 µM)	0.78 (≈ 1.21 µM)
CC(C)(C)CC(C)(C)c1cc(CCc2ccccc2)c2c(c1)OCCOCCOCc1cc(C(C)(C)C)cc(c1C(=O)O)COCCOCCO2	1.56 (≈ 2.21 µM)	1.09	0.32	1.56 (≈ 2.21 µM)	1.56 (≈ 2.21 µM)	6.25 (≈ 8.87 µM)
CC(C)(C)c1ccc(OCC2COc3ccccc3OCCOCCOCCOCc3cc(C(C)(C)C)cc(c3C(=O)O)CO2)cc1 (configuration not stated)	3.12 (≈ 4.79 µM)	1.06	0.6	1.56 (≈ 2.4 µM)	1.56 (≈ 2.4 µM)	1.56 (≈ 2.4 µM)
CCCCCCCCCCCc1ccc2c(c1)OCCOCCOCc1cccc(c1C(=O)O)COCCOCCO2	1.56 (≈ 2.66 µM)	0.82	0.46	3.12 (≈ 5.32 µM)	1.56 (≈ 2.66 µM)	1.56 (≈ 2.66 µM)
O=C(O)c1c2cccc1COCCOCCOCCOCCOCCOC2	> 200	0	0	> 200	> 200	> 200
Cc1cc(C(C)(C)CC(C)(C)C)cc2c1OCCOCCOCc1cc(Br)cc(c1C(=O)O)COCCOCCO2	12.5 (≈ 19.6 µM)	0.53	0.06		6.25 (≈ 9.8 µM)	12.5 (≈ 19.6 µM)
Cc1cc(C(C)(C)CC(C)(C)C)cc2c1OCCOCCOCc1cccc(c1C(=O)O)COCCOCCO2	50 (≈ 89.5 µM)	0.87	0.33		12.5 (≈ 22.4 µM)	25 (≈ 44.7 µM)
CC(C)(C)CC(C)(C)c1ccc2c(c1)OCCOCCOCc1cccc(c1C(=O)O)COCCOCCO2	25 (≈ 45.9 µM)	1.02	0.4	25 (≈ 45.9 µM)	25 (≈ 45.9 µM)	25 (≈ 45.9 µM)
CC(C)(C)CC(C)(C)c1cc(Cc2ccccc2)c2c(c1)OCCOCCOCc1cc(C(C)(C)C)cc(c1C(=O)O)COCCOCCO2	3.12 (≈ 4.52 µM)	0.76	0.44	1.56 (≈ 2.26 µM)	3.12 (≈ 4.52 µM)	3.12 (≈ 4.52 µM)
Cc1cc(C(C)(C)CC(C)(C)C)cc2c1OCCOCCOCCOCc1cc(C(C)(C)C)cc(c1C(=O)O)COCCOCCOCCO2	6.25 (≈ 8.89 µM)	0.41	0.11	12.5 (≈ 17.8 µM)	3.12 (≈ 4.44 µM)	12.5 (≈ 17.8 µM)
